Compounds with a hit are over-represented: about 1.8% of the library has one in this group of screens.
APJ antagonist: blocks the human apelin receptor APJ | actives 0.32% (n = 330,000) | inhibition, % at 20 µM | CHO-K1 APJ beta-arrestin complementation, luminescence | AID 2521;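 active = inhibition above about 40% at 20 µM, limit read from the data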;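 also: cells challenged with 10 nM apelin-13 agonist together with compound; plate controls were apelin-13 plus DMSO wells for no effect and DMSO wells lacking apelin-13 for full effect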
CXCR6 block: inhibitors of human CXCR6 receptor; O00574; CHO-K1 PathHunter CXCR6 beta-arrestin, luminescence; inhibition, % at 20 µM; actives 0.36% (n = 360,000); in the data active = inhibition above about 34%, passing the limit was not always enough;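 also: antagonist mode with CXCL16 agonist at 10 nM final; 0% = 10 nM CXCL16 with DMSO and 100% = unstimulated wells without agonist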
APJ agonist: agonists of human APJ apelin receptor; P35414; actives 0.11% (n = 330,000); CHO-K1 APJ PathHunter beta-arrestin, luminescence; 0% DMSO wells, 100% apelin; AID 2520; activation, % at 20 µM;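 active = activation more than six SD over the plate average, tested at 20 µM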;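 also: 0% = DMSO alone and 100% = apelin-13 at 10 nM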
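system = engineered CHO-K1 APJ arrestin reporter cells | input = 1000 cells per well | timing = overnight seeding, 90 min compound at 25 °C, 1 h detection | measured by = enzyme-fragment complementation luminescence | read-out = beta-arrestin recruitment to APJ as agonist activity, luminescent signal | control set = negative DMSO alone, positive Apelin-13 at 10 nM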
EBI2 antag: blocks human EBI2 receptor beta-arrestin signaling. inhibition, % at 5 µM. EBI2 beta-arrestin recruitment, luminescence, 7a,25-OHC stimulated. P32249. actives 0.81% (n = 360,000); in the data active = inhibition above about 38%;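 also: enzyme fragment complementation signal reports receptor beta-arrestin coupling in cells; 0% = agonist plus DMSO wells and 100% = wells without agonist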
B2AR ag: activates human beta-2 adrenergic receptor causing internalization | Am2.2-beta2AR cells, FAP receptor internalization, flow cytometry | response, % (no concentration beside the values) | actives 0.43% (n = 340,000) | AID 504454;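 active = response above a set limit, near 3 SD of response in nonfluorescent compounds, cut at about 42% in these data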
Target sequence (P07550 whole entry, looked up): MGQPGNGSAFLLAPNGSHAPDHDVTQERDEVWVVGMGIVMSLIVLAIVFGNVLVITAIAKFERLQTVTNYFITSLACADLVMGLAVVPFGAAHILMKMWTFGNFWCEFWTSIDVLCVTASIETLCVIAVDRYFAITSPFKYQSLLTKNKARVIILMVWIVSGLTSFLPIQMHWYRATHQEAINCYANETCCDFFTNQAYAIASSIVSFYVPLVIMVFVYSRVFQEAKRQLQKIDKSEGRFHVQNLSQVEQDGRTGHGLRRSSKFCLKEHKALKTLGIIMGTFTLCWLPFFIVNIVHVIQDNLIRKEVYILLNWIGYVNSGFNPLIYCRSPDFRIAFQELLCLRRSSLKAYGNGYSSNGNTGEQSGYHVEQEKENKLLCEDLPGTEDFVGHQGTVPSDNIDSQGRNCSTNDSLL
CCR6 antag: blocks CCL20-driven beta-arrestin recruitment at human CCR6. P51684. inhibition, % at 20 µM. AID 493098. CHO-K1 CCR6 PathHunter beta-arrestin, luminescence, CCL20-stimulated. actives 0.49% (n = 340,000);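 active = compounds whose inhibition of the agonist-driven luminescence signal at 20 µM reaches about 50%, limit read from the data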;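 also: cells stimulated with CCL20 at 14 nM final; plate controls were DMSO with CCL20 for no effect and DMSO without agonist for full effect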
EBI2 conf: confirmation of human EBI2 receptor antagonists. EBI2 beta-arrestin luminescence, 7a,25-OHC antagonism. inhibition, % at 5 µM. actives 29% (n = 2,400). shares compounds with EBI2 antag. AID 651997;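 active = inhibition of at least 50%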
EBI2 agonist: counter-screen for EBI2 antagonists: EBI2 agonist activity; shares compounds with EBI2 antag; EBI2-expressing cells, agonist mode, luminescence, 60 min; 0% vehicle, 100% 7α,25-dihydroxycholesterol control; activation, % at 5 µM; 2,400 tested, under 10 active;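 active = activation of at least 50%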
bGal cs: counter-screen for EBI2 antagonists: E. coli beta-galactosidase inhibition | actives 1% (n = 2,400) | shares compounds with EBI2 antag | inhibition, % at 5 µM | purified beta-galactosidase, luminescent Galacton Star, 15 min;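 active = replicate-average signal at least 3 plate SD below neutral wells, shown as high inhibition, flagging enzyme-inhibiting false positives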;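 also: 0% = DMSO wells with enzyme and 100% = wells lacking enzyme; higher means stronger loss of beta-gal luminescence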
An asterisk follows results filed as active; . = no result shown.

SMILES | APJ antagonist | CXCR6 block | APJ agonist | EBI2 antag | B2AR ag | CCR6 antag | EBI2 conf | EBI2 agonist | bGal cs
COc1cc(C(=O)C(=O)N2CCN(c3ccccc3)CC2)cc2ccccc12 | . | . | . | 1 | . | . | . | . | .
COc1ccc2cc(C(=O)N3CCN(c4ccccc4F)CC3)[nH]c2c1 | -1 | -5 | 0 | 65* | 19 | 3 | 58* | 2 | 7
O=C(NCCOc1ccc(Cl)cc1)C1CCCCC1 | -2 | -6 | -2 | 61* | -5 | 11 | 30 | 0 | 11
COCCCn1c(=O)/c(=C\c2ccccc2OC(F)F)s/c1=C(/C#N)C(=O)NC(C)C | 0 | 11 | 0 | 60* | -6 | 2 | 51* | 0 | 0
COc1ccc(N(CC(=O)NCCSc2ccc(C)cc2)S(=O)(=O)c2ccccc2)c(OC)c1 | 5 | 1 | 5 | 81* | 11 | 1 | 47 | 1 | 2
O=C(CNc1ccccc1F)Nc1cccc(S(=O)(=O)N2CCCCC2)c1 | 10 | 0 | -3 | 1 | 10 | 22 | . | . | .
Cc1cccc(C)c1NC(=O)C1C(c2ccccc2)=Nc2ccccc2N1C(=O)c1cnccn1 (configuration not stated) | . | . | . | 6 | . | . | . | . | .
CCCOc1cc(N(CC)CC)ccc1/C=C(/C#N)c1nc2ccc(C)cc2[nH]1 | 24 | 23 | -7 | 33 | -453 | 33 | . | . | .
COC(=O)c1c(NC(NC(=O)CC(C)C)C(Cl)(Cl)Cl)sc2c1CCC2 (configuration not stated) | 17 | -2 | 1 | 64* | 10 | 2 | 12 | 0 | 6
O=C(/C=C/c1ccc(F)cc1)N1CCN(S(=O)(=O)/C=C/c2ccccc2)CC1 | -24 | 2 | 0 | 95* | 9 | 23 | 89* | 0 | 8
Cc1ccc(Nc2nnc(SCC3CCCCO3)s2)cc1 (configuration not stated) | 20 | 0 | 2 | 59* | -8 | 5 | 37 | -2 | -7
O=C(NCc1cccnc1)c1ccccc1NS(=O)(=O)c1ccc(Br)cc1 | -5 | -5 | 0 | 0 | -6 | -6 | . | . | .
CC(=O)c1ccc(S(=O)(=O)NCCC(=O)NC(C)c2ccncc2)cc1 (configuration not stated) | -13 | 3 | -4 | -5 | -2 | -1 | . | . | .
Cc1cc(C)c(C#N)c(SCC(O)COc2ccc(Br)cc2)n1 (configuration not stated) | -16 | 5 | 1 | 65* | -2 | 8 | 37 | 0 | -1
CCOC(=O)N1CCN(C(=O)COc2ccc(Cl)cc2)CC1 | 12 | 1 | 3 | 83* | -3 | 2 | 55* | -1 | -14
COc1ccc(/C=C/C(=O)Nc2ccc(OC)nc2)cc1 | 0 | 3 | -1 | 44* | 4 | 3 | 16 | 0 | 1
CCN(C(=O)c1ccco1)c1nc(-c2ccc(OC)cc2)cs1 | 7 | 5 | 0 | 33 | -5 | -4 | . | . | .
Cc1nc2cc(-c3ccc(Cl)cc3)nn2c(C)c1CCC(=O)NCc1ccco1 | -15 | -7 | -1 | 50* | -15 | 5 | 43 | 1 | 1
CCOC(=O)c1cnc2c(cnn2C)c1Oc1ccc(OC)cc1 | 26 | -4 | -5 | 4 | 2 | 13 | . | . | .
Cc1ccc(/C=C/C(=O)N2CCN(S(=O)(=O)c3cccs3)CC2)o1 | -9 | -5 | -1 | 20 | 4 | 1 | . | . | .
Cc1cc(C)c2cc(C(=O)N3CCC(C(=O)c4ccc(F)cc4)CC3)[nH]c2c1 | -1 | -3 | 1 | 90* | 6 | 14 | 84* | 1 | 1
CCOC(=O)c1sc2nc(C)nc(NCc3ccc(F)cc3)c2c1C | -9 | 4 | 1 | 45* | 7 | 2 | 43 | 0 | -1
Cc1ccc(C(=O)NNC(=O)CSc2nnc(-c3ccncc3)n2-c2ccc(C)cc2)cc1 | 0 | -1 | -1 | 52* | 3 | . | 11 | 0 | 5
CCCCN(C)c1c(C)nc2ccc(C(=O)NCc3ccc4c(c3)OCO4)cn12 | . | 0 | . | -5 | . | . | . | . | .
Cc1ccc(C(=O)COC(=O)C(C)N2C(=O)C3C4CCC(C4)C3C2=O)cc1C (configuration not stated) | -6 | -1 | -1 | -1 | -13 | 12 | . | . | .
SMILES | APJ antagonist | CXCR6 block | APJ agonist | EBI2 antag | B2AR ag | CCR6 antag | EBI2 conf | EBI2 agonist | bGal cs
Cc1cccc(N(CC(=O)NCCSc2nc3ccccc3s2)S(=O)(=O)c2ccccc2)c1 | 3 | . | -1 | . | . | . | . | . | .
O=C(NCc1ccccc1)c1ccc(Oc2ccc(C(=O)NCc3ccccc3)cc2)cc1 | -7 | -2 | -3 | 47* | -7 | -7 | 21 | 1 | 8
Cc1cc(O)ccc1N/C=C(\C#N)c1nc2ccccc2o1 | 1 | 8 | -1 | 0 | 4 | 4 | . | . | .
O=C(NCc1ccccc1)c1ccc(C2SCC(=O)N2Cc2ccccc2)cc1 (configuration not stated) | 8 | 9 | -2 | 41* | 18 | 11 | 36 | -1 | -9
COc1ccc(C2N(c3ccc(C)cc3)CCN2c2ccc(C)cc2)cc1O | -3 | 2 | -3 | 73* | 10 | 5 | 15 | 1 | 4
Cc1ccc(-c2nc3ncccc3o2)cc1NC(=O)c1cccs1 | -1 | 1 | -1 | 2 | -23 | -4 | . | . | .
COc1ccc2[nH]c(C(=O)N3CCC(Cc4ccccc4)CC3)cc2c1 | -10 | 2 | -1 | 84* | 6 | 4 | 51* | -1 | -12
COc1ccc(NC(=S)NC(NC(=O)c2cccc(C)c2)C(Cl)(Cl)Cl)c([N+](=O)[O-])c1 (configuration not stated) | 30 | 23 | -2 | 15 | -9 | 44 | . | . | .
COC(=O)c1ccc(C2C(Oc3ccccc3)C(=O)N2CCc2ccc(F)cc2)cc1 (configuration not stated) | -11 | -9 | 1 | 53* | -15 | -5 | 32 | 0 | 5
CCC[C@H]1CN(c2ccccc2)C(=O)[C@@H]1CC(=O)NC | . | 6 | . | -3 | . | . | . | . | .
COC(=O)c1ccccc1S(=O)(=O)N1CCC(C(=O)NCc2ccco2)CC1 | -2 | -2 | -3 | -10 | -8 | -8 | . | . | .
CCOC(=O)N1CCN(C(=O)c2cc3c(s2)-c2ccccc2OC3)CC1 | 6 | 6 | 1 | 82* | -7 | 14 | 74* | -1 | -10
COc1cc(OC)c(OC)cc1/C=C/C(=O)OCC(=O)Nc1c(C)n(C)n(-c2ccccc2)c1=O | . | -6 | . | -4 | -1 | 0 | . | . | .
